Measurements pooled from the literature.
Each line is one published result; the experiments were not run side by side.

SMILES	species	medium	route	dose	notes	measurement	result
CN1CCC(c2ccccc2CC(C)(C)Nc2nc(N3CCOCC3)nc(-n3c(C(F)F)nc4ccccc43)n2)CC1	dog	plasma	intravenous	2 mg/kg	single dose	Vd	9.7 L/kg
C=CC(=O)Nc1cc(Nc2nccc(Nc3cc(Cl)c(F)cc3C(C)(C)O)n2)c(OC)cc1N1CC[C@@H](N(C)C)C1	beagle dog	plasma	intravenous	1 mg/kg		Vd	29.5 L/kg
O=C(NCCN1CCCC1)c1cc(-c2ccc(CN3CCOCC3)cc2)nc2ccc(F)cc12	male beagle dog	blood	intravenous	1 mg/kg		Vd	30 L/kg
CC[C@@H]1CN(C(=O)NCC(F)(F)F)C[C@@H]1c1cnc2cnc3[nH]ccc3n12	beagle dog	plasma	oral	1 mg/kg	single dose	Vd/F	29.1 L/kg
COCc1nn(Cc2ccc(Cn3ccccc3=O)cc2)cc1C(=O)NCc1nccc(OC)c1F	male beagle dog	plasma	intravenous	1 mg/kg		Vd	< 1 L
Oc1c(-n2ccnn2)cnn1-c1cc(N2CCOCC2)ncn1	female dog	plasma	intravenous	3 mg/kg		Vd	0.78 L/kg
CCn1c(=O)c(-c2cc(NC(=O)Nc3ccccc3)c(F)cc2Br)cc2cnc(NC)cc21	beagle dog	plasma	oral	5 mg/kg	single dose	Vd/F	12.7 L/kg
Cc1nnc2sc(C(=O)NCc3ccc(-c4cccnc4F)cc3)c(N)c2c1C	dog	plasma	intravenous			Vd	0.7 L/kg
COc1ccnc(CNC(=O)c2cn(Cc3ccc(Cn4ccccc4=O)cc3)nc2C(F)(F)F)c1F	male beagle dog	plasma	intravenous	1 mg/kg		Vd	< 1 L
